The test system of one assay is Rattus norvegicus. The assay can be described thus: Antiinflammatory activity in rat paw edema model assessed as inhibition of carrageenan-induced IL-1beta protein expression in paw tissue at 20 mg/kg, po administered 30 mins prior to carrageenan challenge measured after 6 hrs by Western blotting analysis relative to vehicle-treated control. It is filed as functional, organism-based. Also on record: dose 20 mg/kg. A digest of the protocol: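 SD rats received compound orally in 0.5% CMC-Na 30 min before subplantar injection of 0.1 mL 1% carrageenan in saline. Paws were removed at 6 h, homogenized, and iNOS, COX-2 and IL-1β were assessed by Western blot. Triplicate, representative of three experiments.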

The next assay deals with Mus musculus. In words: Antiinflammatory activity in ICR mouse ear edema model assessed as inhibition of TPA-induced IL-1beta protein expression in ear tissue at 10 to 20 mg/kg, po administered 30 mins prior to TPA challenge measured after 4 hrs by Western blotting analysis relative to vehicle-treated control. It is filed as functional, organism-based. An outline of the steps: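 ICR mice (male, 18−20 g, 5 weeks old) dosed orally 30 min before TPA (1.0 μg in 20 μL acetone) was applied to inner and outer surfaces of the right ear. Killed by cervical dislocation after 4 h. Edema taken as the weight of a 5 mm punch biopsy of the right ear over the left. Ear homogenates were Western blotted for iNOS, COX-2 and IL-1β.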
In general terms: In western blotting, separated proteins are transferred to a membrane and probed.

The subject of assay [1] is RAW264.7. In words: Antiinflammatory activity in mouse RAW264.7 cells assessed as inhibition of LPS-induced nitric oxide production at 40 uM administered 30 mins prior to LPS challenge measured after 20 hrs by Griess assay relative to control. It is filed as functional. A digest of the protocol:
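RAW 264.7 cells at 3 × 10^5 cells/mL in phenol red-free 10% FBS DMEM, pretreated for 30 min, then given 1 μg/mL LPS for 20 h. Nitrite in the medium was read by Griess reaction at 540 nm against a sodium nitrite standard curve. % inhibition was calculated versus vehicle control, and IC50 by nonlinear regression. Mean ± SD of triplicates.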
On the technique in general: Griess reagent forms a coloured azo dye with nitrite.

The subject of assay [2] is RAW264.7. In words: Antiinflammatory activity in mouse RAW264.7 cells assessed as inhibition LPS-induced TNF-alpha protein expression at 10 uM after 4 hrs by Western blotting analysis relative to control. It is filed as functional.
Assay [3] deals with T1, Nuclear factor NF-kappa-B p105 subunit (Mus musculus) (UniProt P25799).
T1 sequence (whole entry): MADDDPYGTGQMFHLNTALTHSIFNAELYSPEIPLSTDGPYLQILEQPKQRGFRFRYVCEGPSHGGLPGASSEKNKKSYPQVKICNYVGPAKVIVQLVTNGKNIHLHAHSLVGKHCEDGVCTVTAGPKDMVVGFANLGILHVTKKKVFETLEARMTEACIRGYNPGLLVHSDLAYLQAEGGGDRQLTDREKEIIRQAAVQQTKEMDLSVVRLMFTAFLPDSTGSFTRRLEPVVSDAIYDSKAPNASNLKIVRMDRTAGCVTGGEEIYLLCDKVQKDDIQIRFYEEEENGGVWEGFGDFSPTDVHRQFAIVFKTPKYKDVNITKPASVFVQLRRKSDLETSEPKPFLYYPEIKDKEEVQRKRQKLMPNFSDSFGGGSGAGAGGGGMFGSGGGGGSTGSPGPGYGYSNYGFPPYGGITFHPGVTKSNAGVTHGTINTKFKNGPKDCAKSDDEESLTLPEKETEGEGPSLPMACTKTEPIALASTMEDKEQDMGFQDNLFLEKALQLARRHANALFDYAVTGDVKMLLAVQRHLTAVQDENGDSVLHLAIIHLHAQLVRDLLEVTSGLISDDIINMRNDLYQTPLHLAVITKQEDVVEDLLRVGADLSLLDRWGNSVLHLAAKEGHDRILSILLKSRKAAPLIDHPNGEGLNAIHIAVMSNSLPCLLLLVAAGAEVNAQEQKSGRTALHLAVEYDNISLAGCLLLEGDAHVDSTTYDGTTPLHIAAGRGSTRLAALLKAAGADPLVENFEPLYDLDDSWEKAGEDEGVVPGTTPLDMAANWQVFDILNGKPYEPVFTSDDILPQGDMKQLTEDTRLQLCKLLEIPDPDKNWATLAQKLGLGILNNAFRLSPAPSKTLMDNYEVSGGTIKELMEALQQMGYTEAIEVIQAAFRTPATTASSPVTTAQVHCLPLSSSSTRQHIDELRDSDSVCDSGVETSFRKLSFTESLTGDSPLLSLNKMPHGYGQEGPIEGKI
In words: Inhibition of LPS-induced NFkappaB P50 protein nuclear translocation in mouse RAW264.7 cells at 10 uM after 30 mins by Western blotting analysis relative to control. It is filed as cell-based. A digest of the protocol: (§1)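 Macrophages were exposed to compound for 30 min before LPS stimulation, with proteins extracted 30 min later. Nuclear extracts were prepared in Tris/KCl/NP-40 lysis buffer, then 420 mM NaCl buffer, and the cytosolic fraction was kept for IκB-α. Western blot on PVDF with ECL detection. Tests in triplicate; representative of three separate experiments.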

Assay [4] relates to RAW264.7. The assay can be described thus: Inhibition of LPS-induced NFkappaB transcriptional activity in mouse RAW264.7 cells assessed as reduction of phosphorylated IkappaB-alpha level at 20 uM after 30 mins by Western blotting analysis relative to control. It is filed as cell-based. An outline of the steps:
as §1

Another assay concerns the target JNK1/JNK2 (Mus musculus) (UniProt Q91Y86+Q9WTU6). The assay can be described thus: Inhibition LPS-induced JNK1/2 phosphorylation at Thr183/[…] in mouse RAW264.7 cells at 10 uM administered 30 mins prior to LPS challenge measured after 30 mins by Western blotting analysis. It is filed as cell-based. An outline of the steps: (§2)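 RAW 264.7 cells pretreated with compound for 30 min, then stimulated with LPS for 30 min. Protein extracts were Western blotted for phosphorylated ERK and JNK (SDS-PAGE, PVDF, ECL detection).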

For assay [5], the system named is RAW264.7. In words: Antiinflammatory activity in mouse RAW264.7 cells assessed as inhibition LPS-induced IL-1beta mRNA expression at 40 uM after 4 hrs by RT-PCR analysis relative to control. It is filed as functional. An outline of the steps:
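RAW 264.7 cells stimulated with LPS (1 μg/mL) with or without compound for 4 h. Total RNA was isolated and cytokine mRNA was analysed by RT-PCR: 94 °C 4 min, then 25−30 cycles of 94/55/72 °C for 30 s each, then 72 °C 5 min. Products were run on 2% agarose and stained with SYBR-Safe. Triplicate, representative of three experiments.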

Assay [6] deals with T1, Nuclear factor NF-kappa-B p105 subunit (Mus musculus). The assay can be described thus: Inhibition of LPS-induced NF-kappaB p50 binding to DNA in mouse RAW264.7 cells at 10 to 40 uM after 1.5 hrs by spectrophotometry. It is filed as cell-based.
Assay [7] relates to RAW264.7. The assay can be described thus: Antiinflammatory activity in mouse RAW264.7 cells assessed as inhibition of LPS-induced iNOS mRNA expression at 20 uM after 5 hrs by RT-PCR analysis relative to control. It is filed as functional. An outline of the steps:
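RAW 264.7 cells exposed to 1 μg/mL LPS with or without compound for 5 h. Total RNA was analysed by RT-PCR: 25−30 cycles with annealing at 55 °C. Products were separated on 2% agarose gel with SYBR-Safe staining. Experiments in triplicate.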

The target of assay [8] is Mitogen-activated protein kinase 1 and 3 (ERK2 and ERK1) (Mus musculus) (UniProt P63085+Q63844). The assay can be described thus: Inhibition LPS-induced ERK1/2 phosphorylation at Thr202/Tyr204 in mouse RAW264.7 cells at 10 uM administered 30 mins prior to LPS challenge measured after 30 mins by Western blotting analysis. It is filed as cell-based. An outline of the steps:
as §2

Activity calls are given as the source filed them. The calls are words filed in the database; no cut-off is given here.

Mitogen-activated protein kinase 1 and 3 (ERK2 and ERK1) (Mus musculus), sequence (P63085 whole entry, looked up): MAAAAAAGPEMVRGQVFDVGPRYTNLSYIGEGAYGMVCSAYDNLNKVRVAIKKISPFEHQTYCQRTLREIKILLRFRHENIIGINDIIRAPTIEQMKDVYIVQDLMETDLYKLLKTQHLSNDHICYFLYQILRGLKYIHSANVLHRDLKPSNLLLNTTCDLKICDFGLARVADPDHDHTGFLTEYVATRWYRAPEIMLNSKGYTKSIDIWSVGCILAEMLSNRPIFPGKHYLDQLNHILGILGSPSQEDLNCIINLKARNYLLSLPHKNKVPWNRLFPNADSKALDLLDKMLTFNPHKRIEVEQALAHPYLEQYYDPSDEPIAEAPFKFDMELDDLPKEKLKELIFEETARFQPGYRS
Mitogen-activated protein kinase 1 and 3 (ERK2 and ERK1) (Mus musculus), sequence (Q63844 whole entry, looked up): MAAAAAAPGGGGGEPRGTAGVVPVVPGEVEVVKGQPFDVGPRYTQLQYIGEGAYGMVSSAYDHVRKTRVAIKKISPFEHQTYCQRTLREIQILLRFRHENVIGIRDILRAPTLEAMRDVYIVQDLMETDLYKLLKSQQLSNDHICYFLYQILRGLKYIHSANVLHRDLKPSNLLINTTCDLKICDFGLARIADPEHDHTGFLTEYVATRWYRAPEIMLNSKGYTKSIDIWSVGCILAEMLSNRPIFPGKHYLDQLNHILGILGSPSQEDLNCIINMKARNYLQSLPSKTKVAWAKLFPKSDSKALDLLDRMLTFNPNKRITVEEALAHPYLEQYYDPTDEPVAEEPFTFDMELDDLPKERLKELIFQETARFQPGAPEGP
JNK1/JNK2 (Mus musculus), sequence (Q91Y86 whole entry, looked up): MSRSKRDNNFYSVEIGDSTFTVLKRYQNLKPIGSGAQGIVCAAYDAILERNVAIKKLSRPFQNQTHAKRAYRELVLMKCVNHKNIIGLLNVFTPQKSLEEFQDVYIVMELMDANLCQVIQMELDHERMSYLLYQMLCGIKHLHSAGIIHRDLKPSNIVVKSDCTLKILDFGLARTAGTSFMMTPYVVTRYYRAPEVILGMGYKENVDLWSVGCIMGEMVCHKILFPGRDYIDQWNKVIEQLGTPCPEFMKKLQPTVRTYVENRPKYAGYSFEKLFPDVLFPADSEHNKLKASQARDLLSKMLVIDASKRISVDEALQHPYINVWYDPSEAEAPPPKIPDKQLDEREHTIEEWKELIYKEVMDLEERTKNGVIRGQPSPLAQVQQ
JNK1/JNK2 (Mus musculus), sequence (Q9WTU6 whole entry, looked up): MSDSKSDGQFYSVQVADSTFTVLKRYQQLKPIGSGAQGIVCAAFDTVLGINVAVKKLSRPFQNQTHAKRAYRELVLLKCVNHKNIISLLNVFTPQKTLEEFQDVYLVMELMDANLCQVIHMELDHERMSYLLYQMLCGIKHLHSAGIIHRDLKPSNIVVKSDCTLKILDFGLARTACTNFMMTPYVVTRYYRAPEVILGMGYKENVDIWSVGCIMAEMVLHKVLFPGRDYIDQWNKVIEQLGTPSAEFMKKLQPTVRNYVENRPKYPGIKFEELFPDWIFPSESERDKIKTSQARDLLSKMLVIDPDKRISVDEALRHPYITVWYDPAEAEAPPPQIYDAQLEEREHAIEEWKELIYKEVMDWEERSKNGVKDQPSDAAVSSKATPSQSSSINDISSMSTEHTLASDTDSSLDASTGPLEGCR

Consider `C=C1C(=O)O[C@@H]2[C@@H]3[C@@]4(C=C[C@@]3(C)[C@]3(C4)C(=O)O[C@@H]4[C@H]5C(C)=CC[C@H]5[C@](C)(O)C[C@H](OC(C)=O)[C@H]43)[C@](C)(O)CC[C@@H]12`, for which the inhibition entry (in the assay with Rattus norvegicus; with Mus musculus; in assay [3]; at JNK1/JNK2 (Mus musculus); in [6]; in assay [8]) was “Active” each time. In addition, in the assay with RAW264.7 [1], the “inhibition (INH)” value is 98%. Further, the “fold change (FC)” value in the assay on RAW264.7 [2] stood at 0.9; in the assay on RAW264.7 [4] it was 0.55; at JNK1/JNK2 (Mus musculus), 0.71; in the assay on RAW264.7 [5] it was 0.21; with RAW264.7 [7], 0.67; in assay [8], 0.76.

The record behind these values is ChEMBL document CHEMBL3259611, “Suppression of inflammatory responses by handelin, a guaianolide dimer from Chrysanthemum boreale, via downregulation of NF-κB signaling and pro-inflammatory cytokine production” (J Nat Prod, 2014).
